Data taken from ChEMBL document CHEMBL4190262, “Tuning of β-glucosidase and α-galactosidase inhibition by generation and in situ screening of a library of pyrrolidine-triazole hybrid molecules” (Eur J Med Chem, 2017).
The source made the active and inactive calls. No cut-off for these calls is given here.

Columns and labels:
[1] = species on record: Bos taurus; experiment: Inhibition of bovine liver beta-glucosidase at 1 mM using p-nitrophenyl glycopyranoside preincubated for 5 mins followed by substrate addition measured after 20 mins by visible absorption spectroscopic method relative to control
Summary of the method: (§1)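 Test compound at 1 mM in well. Mix: 0.01–0.5 units/mL enzyme plus 10 mM p-nitrophenyl glycopyranoside (aqueous solution), buffered to the enzyme's optimal pH. Enzyme and inhibitor preincubated 5 min at rt. Substrate then added and incubated 20 min at 37 °C. Stopped with sodium borate (pH 9.8). p-Nitrophenolate read at 405 nm. Duplicates averaged.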

[2] = target: Alpha-galactosidase (Coffea arabica) (UniProt Q42656); experiment: Inhibition of coffee beans alpha-galactosidase at 50 uM using p-nitrophenyl glycopyranoside preincubated for 5 mins followed by substrate addition measured after 20 mins by visible absorption spectroscopic method relative to control
Summary of the method: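 Crude triazoles from in situ CuAAC (ascorbate/CuSO4, 24 h rt, water-diluted) were screened at 50 μM per well, assuming full conversion. Enzyme was coffee bean α-galactosidase at pH 6, 37 °C, with p-nitrophenyl glycoside substrate and 405 nm read-out. Blanks of CuSO4, ascorbate and each alkyne were run.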

[3] = target: Alpha-galactosidase (Coffea arabica, UniProt Q42656); experiment: Inhibition of coffee beans alpha-galactosidase using p-nitrophenyl glycopyranoside preincubated for 5 mins followed by substrate addition measured after 20 mins by visible absorption spectroscopic method
Summary of the method: (§2)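 IC50 determined only for compounds giving ≥80% inhibition at 1 mM, read from plots of % inhibition versus inhibitor concentration. p-Nitrophenyl glycopyranoside substrate (10 mM solution) at the enzyme's optimal pH, with 0.01–0.5 units/mL enzyme. 5 min rt preincubation with enzyme, then 20 min at 37 °C. Borate stop (pH 9.8), absorbance at 405 nm. Duplicates averaged.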

[4] = target: T1, Lysosomal acid glucosylceramidase (Homo sapiens, UniProt P04062); experiment: Inhibition of human lysosomal beta-glucocerebrosidase using 4-methylumbelliferyl-beta-D-glucopyranoside as substrate preincubated for 45 mins followed by substrate addition measured after 30 mins by fluorescence spectroscopic method
T1 sequence (P04062 whole entry): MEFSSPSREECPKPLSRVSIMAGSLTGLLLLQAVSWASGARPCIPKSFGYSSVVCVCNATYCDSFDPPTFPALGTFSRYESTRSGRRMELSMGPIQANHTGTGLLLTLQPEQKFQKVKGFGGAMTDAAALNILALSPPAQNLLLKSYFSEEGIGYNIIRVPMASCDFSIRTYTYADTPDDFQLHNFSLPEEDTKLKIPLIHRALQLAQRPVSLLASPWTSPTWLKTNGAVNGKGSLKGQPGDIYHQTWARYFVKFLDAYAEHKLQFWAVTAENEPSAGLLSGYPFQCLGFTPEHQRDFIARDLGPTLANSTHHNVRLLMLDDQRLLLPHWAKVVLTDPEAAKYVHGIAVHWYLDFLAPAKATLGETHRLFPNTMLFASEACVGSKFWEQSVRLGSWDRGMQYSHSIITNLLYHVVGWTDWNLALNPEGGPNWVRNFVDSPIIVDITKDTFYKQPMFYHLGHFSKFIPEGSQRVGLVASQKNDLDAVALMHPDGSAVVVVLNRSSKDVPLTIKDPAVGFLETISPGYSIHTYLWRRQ
Summary of the method: (§3)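 Enzyme in 100 mM McIlvaine buffer pH 5.2 with 0.25% sodium taurocholate and 0.1% Triton X-100, with inhibitor. Preincubated at 0 °C for 45 min, then started with 3 mM 4-methylumbelliferyl glycoside substrate solution and incubated 30 min at 37 °C. Stopped with 400 mM glycine-NaOH pH 10.6. 4-Methylumbelliferone fluorescence read at ex 362/em 450 nm.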

[5] = target: T2, Alpha-galactosidase A (Homo sapiens) (UniProt P06280); experiment: Inhibition of human lysosomal alpha-galactosidase A at 1 mM using 4-methylumbelliferyl-alpha-D-galactopyranoside as substrate preincubated for 45 mins followed by substrate addition measured after 30 mins by fluorescence spectroscopic method relative to control; summary of the method: as §3
T2 sequence (whole entry): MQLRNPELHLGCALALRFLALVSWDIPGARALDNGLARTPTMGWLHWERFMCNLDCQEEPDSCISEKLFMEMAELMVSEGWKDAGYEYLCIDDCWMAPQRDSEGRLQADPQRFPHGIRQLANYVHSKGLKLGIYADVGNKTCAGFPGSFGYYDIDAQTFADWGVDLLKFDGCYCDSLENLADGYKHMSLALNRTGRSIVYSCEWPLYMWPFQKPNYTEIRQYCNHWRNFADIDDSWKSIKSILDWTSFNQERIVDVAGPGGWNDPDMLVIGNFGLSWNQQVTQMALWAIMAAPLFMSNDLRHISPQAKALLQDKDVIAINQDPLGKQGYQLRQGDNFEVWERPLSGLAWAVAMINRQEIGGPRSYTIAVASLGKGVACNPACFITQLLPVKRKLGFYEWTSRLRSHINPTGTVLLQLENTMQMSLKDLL

[6] = target: T3, Beta-galactosidase (Bos taurus, UniProt Q58D55); experiment: Inhibition of bovine liver beta-galactosidase using p-nitrophenyl glycopyranoside preincubated for 5 mins followed by substrate addition measured after 20 mins by visible absorption spectroscopic method; summary of the method: as §2
T3 sequence (Q58D55 whole entry): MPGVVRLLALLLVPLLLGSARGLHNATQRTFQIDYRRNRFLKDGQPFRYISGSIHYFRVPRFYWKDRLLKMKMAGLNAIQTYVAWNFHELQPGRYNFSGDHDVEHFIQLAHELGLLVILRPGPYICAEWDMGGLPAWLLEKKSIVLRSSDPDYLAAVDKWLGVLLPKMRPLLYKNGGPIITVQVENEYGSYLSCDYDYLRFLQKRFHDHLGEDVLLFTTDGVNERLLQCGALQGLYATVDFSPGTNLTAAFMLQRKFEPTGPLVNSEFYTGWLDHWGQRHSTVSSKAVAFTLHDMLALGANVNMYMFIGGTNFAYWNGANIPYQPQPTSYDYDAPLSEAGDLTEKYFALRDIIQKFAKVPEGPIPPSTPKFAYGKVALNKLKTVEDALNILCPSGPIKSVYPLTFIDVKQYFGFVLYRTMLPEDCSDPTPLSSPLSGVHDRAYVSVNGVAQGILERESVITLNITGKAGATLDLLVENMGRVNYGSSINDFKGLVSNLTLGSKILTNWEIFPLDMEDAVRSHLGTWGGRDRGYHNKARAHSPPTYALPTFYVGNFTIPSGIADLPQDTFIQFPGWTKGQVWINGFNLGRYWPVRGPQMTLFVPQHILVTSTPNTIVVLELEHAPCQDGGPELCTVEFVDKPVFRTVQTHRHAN

[7] = Selectivity ratio of IC50 for human lysosomal alpha-galactosidase A to IC50 for coffee beans alpha-galactosidase
[8] = test system: Prunus dulcis; experiment: Inhibition of almond beta-glucosidase at 1 mM using p-nitrophenyl glycopyranoside preincubated for 5 mins followed by substrate addition measured after 20 mins by visible absorption spectroscopic method relative to control; summary of the method: as §1
[9] = test system: Saccharomyces cerevisiae; experiment: Inhibition of yeast alpha glucosidase at 1 mM using p-nitrophenyl glycopyranoside preincubated for 5 mins followed by substrate addition measured after 20 mins by visible absorption spectroscopic method relative to control; summary of the method: as §1
[10] = target: Beta-galactosidase (Escherichia coli) (UniProt Q8VNN2); experiment: Inhibition of Escherichia coli beta-galactosidase at 1 mM using p-nitrophenyl glycopyranoside preincubated for 5 mins followed by substrate addition measured after 20 mins by visible absorption spectroscopic method relative to control; summary of the method: as §1
[11] = target: T4, Alpha-mannosidase (Canavalia ensiformis) (UniProt C0HJB3); experiment: Inhibition of jack bean alpha-mannosidase at 1 mM using p-nitrophenyl glycopyranoside preincubated for 5 mins followed by substrate addition measured after 20 mins by visible absorption spectroscopic method relative to control; summary of the method: as §1
T4 sequence (whole entry): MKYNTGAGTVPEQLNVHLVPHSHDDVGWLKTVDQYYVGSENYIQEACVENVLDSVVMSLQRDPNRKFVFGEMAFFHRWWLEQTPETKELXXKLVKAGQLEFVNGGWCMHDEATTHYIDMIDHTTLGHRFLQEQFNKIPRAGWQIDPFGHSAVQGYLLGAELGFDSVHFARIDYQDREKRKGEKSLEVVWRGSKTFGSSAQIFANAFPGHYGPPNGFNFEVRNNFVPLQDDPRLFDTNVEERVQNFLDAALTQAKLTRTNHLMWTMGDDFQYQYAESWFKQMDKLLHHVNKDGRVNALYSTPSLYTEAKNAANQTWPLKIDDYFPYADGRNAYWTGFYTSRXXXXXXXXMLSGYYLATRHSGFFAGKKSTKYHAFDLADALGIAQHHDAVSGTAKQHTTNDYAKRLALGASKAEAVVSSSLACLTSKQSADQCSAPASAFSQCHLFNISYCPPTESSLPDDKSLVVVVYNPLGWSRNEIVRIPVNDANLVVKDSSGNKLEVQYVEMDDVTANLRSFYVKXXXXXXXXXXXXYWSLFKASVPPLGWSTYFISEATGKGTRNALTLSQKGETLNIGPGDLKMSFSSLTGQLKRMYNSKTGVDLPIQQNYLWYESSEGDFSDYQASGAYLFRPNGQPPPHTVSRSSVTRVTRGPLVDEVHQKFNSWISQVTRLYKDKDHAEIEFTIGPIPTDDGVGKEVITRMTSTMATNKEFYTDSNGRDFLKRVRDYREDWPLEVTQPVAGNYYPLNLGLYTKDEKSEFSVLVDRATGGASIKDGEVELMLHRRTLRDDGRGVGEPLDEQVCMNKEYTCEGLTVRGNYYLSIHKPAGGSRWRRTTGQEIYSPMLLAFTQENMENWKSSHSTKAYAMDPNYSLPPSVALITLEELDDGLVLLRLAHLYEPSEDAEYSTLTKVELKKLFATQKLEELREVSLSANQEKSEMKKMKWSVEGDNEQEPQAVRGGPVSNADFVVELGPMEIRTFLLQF

[12] = test system: Cornu aspersum; experiment: Inhibition of snail beta-mannosidase at 1 mM using p-nitrophenyl glycopyranoside preincubated for 5 mins followed by substrate addition measured after 20 mins by visible absorption spectroscopic method relative to control; summary of the method: as §1
[13] = target: Alpha-galactosidase (Coffea arabica) (UniProt Q42656); experiment: Inhibition of coffee beans alpha-galactosidase at 1 mM using p-nitrophenyl glycopyranoside preincubated for 5 mins followed by substrate addition measured after 20 mins by visible absorption spectroscopic method relative to control; summary of the method: as §1
[14] = test system: Aspergillus niger; experiment: Inhibition of Aspergillus niger amyloglucosidase at 1 mM using p-nitrophenyl glycopyranoside preincubated for 5 mins followed by substrate addition measured after 20 mins by visible absorption spectroscopic method relative to control; summary of the method: as §1
[15] = species on record: Bos taurus; experiment: Inhibition of bovine kidney alpha-L-fucosidase at 1 mM using p-nitrophenyl glycopyranoside preincubated for 5 mins followed by substrate addition measured after 20 mins by visible absorption spectroscopic method relative to control; summary of the method: as §1
[16] = target: T5, Beta-galactosidase (Aspergillus oryzae) (UniProt B7VU80); experiment: Inhibition of Aspergillus oryzae beta-galactosidase at 1 mM using p-nitrophenyl glycopyranoside preincubated for 5 mins followed by substrate addition measured after 20 mins by visible absorption spectroscopic method relative to control; summary of the method: as §1
T5 sequence (whole entry): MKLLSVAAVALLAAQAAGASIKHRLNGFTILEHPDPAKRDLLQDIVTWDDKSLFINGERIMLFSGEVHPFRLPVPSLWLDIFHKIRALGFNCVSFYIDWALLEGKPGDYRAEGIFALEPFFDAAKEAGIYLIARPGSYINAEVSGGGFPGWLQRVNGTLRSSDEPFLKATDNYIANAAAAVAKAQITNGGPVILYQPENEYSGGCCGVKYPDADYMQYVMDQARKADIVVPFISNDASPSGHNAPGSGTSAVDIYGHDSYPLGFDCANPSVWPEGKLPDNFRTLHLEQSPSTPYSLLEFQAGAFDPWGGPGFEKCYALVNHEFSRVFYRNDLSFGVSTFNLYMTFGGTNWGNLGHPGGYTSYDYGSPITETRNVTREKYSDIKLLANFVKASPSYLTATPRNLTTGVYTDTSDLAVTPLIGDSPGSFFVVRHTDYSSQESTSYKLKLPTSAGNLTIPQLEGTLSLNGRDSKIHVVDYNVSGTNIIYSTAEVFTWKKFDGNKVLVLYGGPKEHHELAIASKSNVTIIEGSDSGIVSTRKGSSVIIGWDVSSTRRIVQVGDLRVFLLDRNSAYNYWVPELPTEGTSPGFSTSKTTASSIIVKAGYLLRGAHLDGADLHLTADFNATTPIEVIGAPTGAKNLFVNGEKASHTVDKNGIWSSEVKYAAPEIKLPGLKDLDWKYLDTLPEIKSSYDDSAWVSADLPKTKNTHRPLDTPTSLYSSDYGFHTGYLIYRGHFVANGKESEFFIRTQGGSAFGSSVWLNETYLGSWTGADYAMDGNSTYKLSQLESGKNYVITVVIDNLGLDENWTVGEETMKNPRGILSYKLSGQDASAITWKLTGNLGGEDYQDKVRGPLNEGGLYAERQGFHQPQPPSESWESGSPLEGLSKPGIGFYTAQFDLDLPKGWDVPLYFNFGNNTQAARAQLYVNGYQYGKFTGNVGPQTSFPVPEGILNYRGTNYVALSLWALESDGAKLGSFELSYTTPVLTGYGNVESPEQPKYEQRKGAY

[17] = test system: Canavalia ensiformis; experiment: Inhibition of jack bean beta-N-acetylglucosaminidase at 1 mM using p-nitrophenyl glycopyranoside preincubated for 5 mins followed by substrate addition measured after 20 mins by visible absorption spectroscopic method relative to control; summary of the method: as §1
[18] = test system: Oryza sativa; experiment: Inhibition of rice alpha-glucosidase at 1 mM using p-nitrophenyl glycopyranoside preincubated for 5 mins followed by substrate addition measured after 20 mins by visible absorption spectroscopic method relative to control; summary of the method: as §1

Sequence of Alpha-galactosidase (Coffea arabica) (Q42656 16-378 limits assumed): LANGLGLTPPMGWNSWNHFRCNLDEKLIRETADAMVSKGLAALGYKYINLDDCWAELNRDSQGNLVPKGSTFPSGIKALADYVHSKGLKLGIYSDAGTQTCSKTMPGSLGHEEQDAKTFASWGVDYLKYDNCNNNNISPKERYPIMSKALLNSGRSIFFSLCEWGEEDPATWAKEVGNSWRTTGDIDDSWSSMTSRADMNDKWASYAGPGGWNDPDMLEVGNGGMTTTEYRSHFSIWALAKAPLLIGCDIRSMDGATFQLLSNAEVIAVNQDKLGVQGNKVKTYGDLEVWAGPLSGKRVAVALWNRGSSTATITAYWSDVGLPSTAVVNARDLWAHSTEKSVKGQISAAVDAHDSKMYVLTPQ
Sequence of Alpha-galactosidase (Q42656 whole entry): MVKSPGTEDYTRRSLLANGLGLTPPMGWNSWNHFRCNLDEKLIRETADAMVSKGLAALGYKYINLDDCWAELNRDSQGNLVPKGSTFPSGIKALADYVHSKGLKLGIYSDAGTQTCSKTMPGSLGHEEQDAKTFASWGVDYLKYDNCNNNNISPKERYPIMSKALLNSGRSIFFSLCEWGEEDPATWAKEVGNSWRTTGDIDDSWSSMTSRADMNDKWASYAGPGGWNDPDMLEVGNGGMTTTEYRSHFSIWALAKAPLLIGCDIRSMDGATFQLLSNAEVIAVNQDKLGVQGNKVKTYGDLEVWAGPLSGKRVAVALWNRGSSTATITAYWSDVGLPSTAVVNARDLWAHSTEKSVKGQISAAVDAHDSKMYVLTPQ
Sequence of Beta-galactosidase (Escherichia coli) (Q8VNN2 whole entry, looked up): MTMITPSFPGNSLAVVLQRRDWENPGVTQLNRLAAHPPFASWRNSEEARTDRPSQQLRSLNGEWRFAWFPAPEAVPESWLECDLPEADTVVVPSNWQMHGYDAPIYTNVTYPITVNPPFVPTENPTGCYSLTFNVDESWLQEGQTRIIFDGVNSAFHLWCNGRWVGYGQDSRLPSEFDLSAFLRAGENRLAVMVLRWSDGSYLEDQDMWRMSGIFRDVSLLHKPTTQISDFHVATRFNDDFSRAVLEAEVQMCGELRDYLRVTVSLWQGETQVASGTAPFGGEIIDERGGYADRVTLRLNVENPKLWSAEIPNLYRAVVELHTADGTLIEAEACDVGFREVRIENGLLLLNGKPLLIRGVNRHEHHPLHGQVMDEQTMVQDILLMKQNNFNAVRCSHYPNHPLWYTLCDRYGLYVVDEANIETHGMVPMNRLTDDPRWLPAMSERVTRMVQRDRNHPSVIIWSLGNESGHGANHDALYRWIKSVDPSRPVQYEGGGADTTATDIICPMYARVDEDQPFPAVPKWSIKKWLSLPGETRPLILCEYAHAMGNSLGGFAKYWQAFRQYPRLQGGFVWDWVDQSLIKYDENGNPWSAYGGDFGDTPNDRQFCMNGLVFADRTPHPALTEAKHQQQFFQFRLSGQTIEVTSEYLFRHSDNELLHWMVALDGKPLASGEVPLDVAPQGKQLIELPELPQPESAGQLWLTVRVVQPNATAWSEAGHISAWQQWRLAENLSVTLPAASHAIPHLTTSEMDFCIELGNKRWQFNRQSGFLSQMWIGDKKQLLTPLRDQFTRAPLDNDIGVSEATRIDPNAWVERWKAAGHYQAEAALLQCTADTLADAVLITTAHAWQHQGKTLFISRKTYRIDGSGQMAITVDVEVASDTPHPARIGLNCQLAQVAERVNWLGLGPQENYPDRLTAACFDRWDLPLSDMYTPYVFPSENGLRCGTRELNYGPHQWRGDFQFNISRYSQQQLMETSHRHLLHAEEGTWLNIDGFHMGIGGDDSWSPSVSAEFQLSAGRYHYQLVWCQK

inhibition [1] [%]	IC50 [4] [µM]	inhibition [5] [%]	IC50 [6] [µM]	Ratio IC50 [7]	SMILES	inhibition [2] [%]	IC50 [3] [µM]	inhibition [8] [%]	inhibition [9]	inhibition [10]	inhibition [11] [%]	inhibition [12]	inhibition [13] [%]	inhibition [14]	inhibition [15]	inhibition [16] [%]	inhibition [17]	inhibition [18]
< 50	19	< 50	42	10	COc1ccc2cc(-c3cn(C[C@H]4NC[C@@H](O)[C@H]4O)nn3)ccc2c1	64	17	< 50										
					[N-]=[N+]=NC[C@H]1NC[C@@H](O)[C@H]1O	38	127	89	inactive	inactive	43	inactive	88	inactive	inactive	50	inactive	inactive
